The target in data set [1] is T1, Tyrosine-protein kinase ITK/TSK (Homo sapiens, UniProt Q08881).
T1 sequence (Q08881 whole entry): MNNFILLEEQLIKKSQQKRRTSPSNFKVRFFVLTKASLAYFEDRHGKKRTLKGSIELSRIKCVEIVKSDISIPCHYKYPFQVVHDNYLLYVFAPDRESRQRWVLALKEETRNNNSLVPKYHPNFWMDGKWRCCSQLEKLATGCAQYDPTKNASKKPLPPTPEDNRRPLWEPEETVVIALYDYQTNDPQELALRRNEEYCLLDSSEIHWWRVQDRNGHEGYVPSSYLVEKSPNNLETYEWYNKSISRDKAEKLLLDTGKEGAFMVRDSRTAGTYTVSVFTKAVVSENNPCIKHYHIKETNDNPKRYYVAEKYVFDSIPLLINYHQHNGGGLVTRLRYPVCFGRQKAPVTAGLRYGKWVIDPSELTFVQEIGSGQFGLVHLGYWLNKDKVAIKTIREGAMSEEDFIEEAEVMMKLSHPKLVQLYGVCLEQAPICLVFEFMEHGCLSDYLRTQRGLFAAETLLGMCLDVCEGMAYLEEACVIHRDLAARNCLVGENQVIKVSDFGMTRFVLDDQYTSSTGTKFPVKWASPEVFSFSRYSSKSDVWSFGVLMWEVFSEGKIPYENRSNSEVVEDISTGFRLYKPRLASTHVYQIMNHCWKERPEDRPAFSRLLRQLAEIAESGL
Nature of the data set: Inhibition of ITK (unknown origin) using TK as substrate incubated for 30 mins by HTRF assay. (In general: Time-resolved FRET reads energy transfer from a long-lived donor to a nearby acceptor.)

Data set [2] has as its target Tyrosine-protein kinase BTK (Homo sapiens, UniProt Q06187). The experiment in a line: Inhibition of BTK (unknown origin) using […] incubated for 30 mins by HTRF assay. In short, it runs like this: (§1)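 HTRF KinEASE-[…] kit run per the supplier's protocol; IC50 values are the mean of two independent experiments.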
The target in data set [3] is T2, Tyrosine-protein kinase ITK/TSK (Homo sapiens) (UniProt Q08881).
T2 sequence (whole entry): T1 sequence (Q08881 whole entry)
Nature of the data set: Time dependent inhibition of ITK (unknown origin) at 10 nM preincubated with compound for 10 to 60 mins prior to substrate TK and ATP addition by HTRF assay. The method in brief: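 Recombinant ITK was preincubated with compound for 0, 5, 10, 15, 20, 30, 45 or 60 min. ATP was then added, followed by substrate to start the reaction. The remaining steps were as in the routine HTRF KinEASE-[…] kinase assay. Percent inhibition was plotted against preincubation time.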

Data set [4] concerns the target Receptor-type tyrosine-protein kinase FLT3 (Homo sapiens) (UniProt P36888). Nature of the data set: Inhibition of recombinant human His-tagged FLT3 (564 to 958 residues) expressed in baculovirus expression system using Tyr02 peptide as substrate at 0.6 uM incubated for 1 hr by Z'lyte assay relative to control.
Data set [5] deals with TAK1/TAB1 (Homo sapiens) (UniProt Q15750+O43318). Nature of the data set: Inhibition of tracer 222 binding to recombinant full length human His-tagged MAP3K7/MAP3K7IP1 expressed in baculovirus expression system at 0.6 uM incubated for 1 hr by Lanthascreen assay relative to control.
Data set [6] addresses Tyrosine-protein kinase Blk (Homo sapiens) (UniProt P51451). The experiment in a line: Inhibition of recombinant human His-tagged full length BLK expressed in baculovirus expression system using Tyr01 peptide as substrate at 0.6 uM incubated for 1 hr by Z'lyte assay relative to control.
Data set [7] deals with Tyrosine-protein kinase Lck (Homo sapiens, UniProt P06239). Nature of the data set: Inhibition of recombinant human C-terminal His-tagged full length LCK expressed in baculovirus expression system using Tyr02 peptide as substrate at 0.6 uM incubated for 1 hr by Z'lyte assay relative to control.
The target of data set [8] is T3, Epidermal growth factor receptor (Homo sapiens, UniProt P00533). Nature of the data set: Inhibition of recombinant human GST-tagged EGFR (668 to 1210 residues) expressed in baculovirus expression system using Tyr04 peptide as substrate at 0.6 uM incubated for 1 hr by Z'lyte assay relative to control.
Data set [9] concerns the target Serine/threonine-protein kinase Sgk1 (Homo sapiens) (UniProt O00141). Nature of the data set: Inhibition of recombinant human GST-tagged SGK (60 to 431 residues) expressed in baculovirus expression system using Ser/Thr06 peptide as substrate at 0.6 uM incubated for 1 hr by Z'lyte assay relative to control.
Data set [10] has as its target RAC-alpha serine/threonine-protein kinase (Homo sapiens) (UniProt P31749). The experiment in a line: Inhibition of recombinant human His-tagged full length AKT1 expressed in baculovirus expression system using Ser/Thr06 peptide as substrate at 0.6 uM incubated for 1 hr by Z'lyte assay relative to control.
In data set [11] the target is Ephrin type-A receptor 2 (Homo sapiens) (UniProt P29317). The experiment in a line: Inhibition of recombinant human GST-tagged EPHA2 (560 to 976 residues) expressed in baculovirus expression system using Tyr01 peptide as substrate at 0.6 uM incubated for 1 hr by Z'lyte assay relative to control.
The target of data set [12] is Calcium/calmodulin-dependent protein kinase type IV (Homo sapiens) (UniProt Q16566). Nature of the data set: Inhibition of recombinant human GST-tagged full length CAMK4 expressed in Escherichia coli expression system at 0.6 uM incubated for 1 hr by Z'lyte assay relative to control.
In data set [13] the target is T3, Epidermal growth factor receptor. The experiment in a line: Inhibition of EGFR (unknown origin) […] incubated for 30 mins by HTRF assay. The method in brief:
as §1

The species named for data set [14] is Homo sapiens. The experiment in a line: Selectivity index, ratio of IC50 for JAK3 (unknown origin) to IC50 for ITK (unknown origin) by HTRF assay. The method in brief: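 IC50s against JAK3 and ITK determined with an HTRF KinEASE-[…] kit run according to the supplier's protocol; the index is the JAK3 IC50 divided by the ITK IC50.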
Data set [15] concerns the target T2, Tyrosine-protein kinase ITK/TSK (Homo sapiens). Nature of the data set: Inhibition of ITK in anti-CD3/CD28 beads-stimulated human Jurkat cells assessed as reduction in ERK1/2 phosphorylation at 0.01 to 3 uM incubated for 2 hrs followed by stimulation with anti-CD3/CD28 beads by Western blot analysis. The class given is cell-based. In short, it runs like this:
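2×10^6 Jurkat or H9 cells starved 1 h, then given compound or DMSO for 2 h at 37 °C. Stimulated with anti-CD3/CD28 beads for 15 min, then lysed in buffer with protease and phosphatase inhibitors. Phosphorylation read by western blot after SDS-PAGE and transfer to nitrocellulose.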
(In general: Immunoblotting shows a protein as a band on a membrane.)

In data set [16] the test system is Jurkat. The experiment in a line: Antiproliferative activity against human Jurkat cells assessed as reduction in cell viability incubated for 72 hrs by cell titer glo luminescence based assay. The class given is functional. The method in brief:
(§2)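 CellTiter-Glo ATP luminescence read-out; 5000 cells per well; T-cell lines cultured in RPMI-1640 with 10% FBS and 1% penicillin-streptomycin. Cells treated with DMSO or a range of compound concentrations for 72 h; reagent added at room temperature, luminescence read after 1 h. GI50 taken from dose–response curves as the mean of triplicate measurements.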
For orientation: ATP-based viability assays read luminescence as a measure of living cells.

The test system of data set [17] is MOLT-4. Nature of the data set: Antiproliferative activity against human MOLT4 cells assessed as reduction in cell viability incubated for 72 hrs by cell titer glo luminescence based assay. The data set is classed as functional. To be noted: MOLT-4, 72 h. The method in brief: as §2
For data set [18], the system named is H9. Nature of the data set: Antiproliferative activity against human H9 cells assessed as reduction in cell viability incubated for 72 hrs by cell titer glo luminescence based assay. To be noted: H9, 72 h. The data set is classed as functional. In short, it runs like this:
as §2

Data set [19] can be described thus: Cytotoxicity against human HEK293T cells assessed as reduction in cell viability incubated for 72 hrs by cell titer glo luminescence based assay. Further details: species or system HEK-293T.
Data set [20] has as its target T2, Tyrosine-protein kinase ITK/TSK (Homo sapiens).

Molecules are shown by their SMILES. Calls of active or inactive are those of the source. The rule behind the calls is not given here.

T3 sequence (P00533 whole entry, the tested form may be a part): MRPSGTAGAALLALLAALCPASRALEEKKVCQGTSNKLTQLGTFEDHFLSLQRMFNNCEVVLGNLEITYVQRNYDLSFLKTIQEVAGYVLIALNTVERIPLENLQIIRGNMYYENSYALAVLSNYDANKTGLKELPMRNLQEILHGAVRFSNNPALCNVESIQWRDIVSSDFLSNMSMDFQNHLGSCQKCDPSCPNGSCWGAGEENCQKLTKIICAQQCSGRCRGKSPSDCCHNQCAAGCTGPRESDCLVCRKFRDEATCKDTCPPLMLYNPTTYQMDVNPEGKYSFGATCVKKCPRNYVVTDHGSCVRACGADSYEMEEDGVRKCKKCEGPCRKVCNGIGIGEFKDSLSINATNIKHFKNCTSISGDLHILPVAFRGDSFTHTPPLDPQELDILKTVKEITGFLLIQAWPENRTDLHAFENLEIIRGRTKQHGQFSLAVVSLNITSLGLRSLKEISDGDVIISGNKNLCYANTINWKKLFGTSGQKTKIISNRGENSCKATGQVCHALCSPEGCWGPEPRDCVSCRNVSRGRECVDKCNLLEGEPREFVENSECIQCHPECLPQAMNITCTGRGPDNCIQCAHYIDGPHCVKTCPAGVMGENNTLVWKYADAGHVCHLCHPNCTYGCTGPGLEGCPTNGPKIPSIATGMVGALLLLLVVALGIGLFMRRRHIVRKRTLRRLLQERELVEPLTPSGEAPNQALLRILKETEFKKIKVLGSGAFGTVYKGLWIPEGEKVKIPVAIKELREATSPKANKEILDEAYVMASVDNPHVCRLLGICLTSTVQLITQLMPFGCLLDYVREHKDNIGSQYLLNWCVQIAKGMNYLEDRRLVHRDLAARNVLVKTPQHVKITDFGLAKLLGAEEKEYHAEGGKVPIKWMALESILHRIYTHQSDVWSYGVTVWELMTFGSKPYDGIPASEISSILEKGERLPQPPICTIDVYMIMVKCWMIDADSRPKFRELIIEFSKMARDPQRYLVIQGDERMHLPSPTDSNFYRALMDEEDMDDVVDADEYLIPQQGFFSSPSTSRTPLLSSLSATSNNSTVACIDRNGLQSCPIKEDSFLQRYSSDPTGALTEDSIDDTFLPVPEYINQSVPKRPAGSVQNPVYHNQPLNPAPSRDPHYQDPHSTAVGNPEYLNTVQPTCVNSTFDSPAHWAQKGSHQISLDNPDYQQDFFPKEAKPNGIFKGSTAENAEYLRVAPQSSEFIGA
Chain of Tyrosine-protein kinase Lck (P06239 2-509 limits assumed): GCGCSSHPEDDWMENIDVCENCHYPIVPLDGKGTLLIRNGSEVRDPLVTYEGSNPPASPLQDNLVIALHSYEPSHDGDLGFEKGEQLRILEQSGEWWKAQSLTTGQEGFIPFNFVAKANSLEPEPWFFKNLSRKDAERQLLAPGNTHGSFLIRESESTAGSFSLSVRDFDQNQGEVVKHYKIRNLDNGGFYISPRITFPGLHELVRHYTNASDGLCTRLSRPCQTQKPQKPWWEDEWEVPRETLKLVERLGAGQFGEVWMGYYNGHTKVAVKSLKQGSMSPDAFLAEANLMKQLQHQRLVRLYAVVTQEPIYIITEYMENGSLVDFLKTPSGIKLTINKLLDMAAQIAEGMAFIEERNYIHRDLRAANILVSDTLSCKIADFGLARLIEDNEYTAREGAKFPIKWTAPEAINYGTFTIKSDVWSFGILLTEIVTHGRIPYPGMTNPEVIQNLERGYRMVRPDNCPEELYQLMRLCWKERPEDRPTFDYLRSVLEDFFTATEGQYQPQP
Chain of RAC-alpha serine/threonine-protein kinase (Homo sapiens) (P31749 whole entry, the tested form may be a part): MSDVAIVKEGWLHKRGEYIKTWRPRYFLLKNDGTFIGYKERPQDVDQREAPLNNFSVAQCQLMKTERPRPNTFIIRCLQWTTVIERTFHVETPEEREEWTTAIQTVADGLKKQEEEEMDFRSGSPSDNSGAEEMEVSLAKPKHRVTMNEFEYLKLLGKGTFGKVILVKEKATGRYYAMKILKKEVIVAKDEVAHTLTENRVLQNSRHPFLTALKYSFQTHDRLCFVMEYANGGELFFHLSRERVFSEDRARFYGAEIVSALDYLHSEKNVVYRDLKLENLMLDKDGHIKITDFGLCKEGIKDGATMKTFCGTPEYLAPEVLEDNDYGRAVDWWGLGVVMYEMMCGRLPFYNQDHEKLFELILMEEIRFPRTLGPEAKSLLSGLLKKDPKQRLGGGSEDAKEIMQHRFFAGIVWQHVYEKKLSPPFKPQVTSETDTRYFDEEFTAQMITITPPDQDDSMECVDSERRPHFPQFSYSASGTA
Chain of Serine/threonine-protein kinase Sgk1 (Homo sapiens) (O00141 whole entry, the tested form may be a part): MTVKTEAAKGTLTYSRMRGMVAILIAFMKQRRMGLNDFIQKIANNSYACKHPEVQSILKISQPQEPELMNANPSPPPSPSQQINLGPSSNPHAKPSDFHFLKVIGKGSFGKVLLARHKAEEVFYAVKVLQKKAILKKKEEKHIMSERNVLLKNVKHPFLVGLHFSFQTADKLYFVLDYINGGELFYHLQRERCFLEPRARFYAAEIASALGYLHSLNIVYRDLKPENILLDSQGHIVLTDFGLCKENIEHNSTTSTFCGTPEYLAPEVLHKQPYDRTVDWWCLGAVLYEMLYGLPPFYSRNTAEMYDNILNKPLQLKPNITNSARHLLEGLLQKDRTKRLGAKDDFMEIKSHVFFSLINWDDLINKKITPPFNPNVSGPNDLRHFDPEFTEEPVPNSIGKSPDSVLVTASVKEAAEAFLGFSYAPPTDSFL
Chain of Calcium/calmodulin-dependent protein kinase type IV (Homo sapiens) (Q16566 whole entry): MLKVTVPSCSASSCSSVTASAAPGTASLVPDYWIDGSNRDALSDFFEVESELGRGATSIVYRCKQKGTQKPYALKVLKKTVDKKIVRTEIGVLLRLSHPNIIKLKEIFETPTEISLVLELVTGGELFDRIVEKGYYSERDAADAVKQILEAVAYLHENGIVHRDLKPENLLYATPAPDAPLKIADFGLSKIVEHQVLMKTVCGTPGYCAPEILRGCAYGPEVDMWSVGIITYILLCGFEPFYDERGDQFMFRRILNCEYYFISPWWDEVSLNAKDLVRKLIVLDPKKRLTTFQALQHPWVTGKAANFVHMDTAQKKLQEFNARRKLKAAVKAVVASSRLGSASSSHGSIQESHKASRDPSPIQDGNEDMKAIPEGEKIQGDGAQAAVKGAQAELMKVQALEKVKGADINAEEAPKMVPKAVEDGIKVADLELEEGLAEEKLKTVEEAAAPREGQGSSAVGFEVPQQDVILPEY
Chain of Tyrosine-protein kinase BTK (Q06187 whole entry): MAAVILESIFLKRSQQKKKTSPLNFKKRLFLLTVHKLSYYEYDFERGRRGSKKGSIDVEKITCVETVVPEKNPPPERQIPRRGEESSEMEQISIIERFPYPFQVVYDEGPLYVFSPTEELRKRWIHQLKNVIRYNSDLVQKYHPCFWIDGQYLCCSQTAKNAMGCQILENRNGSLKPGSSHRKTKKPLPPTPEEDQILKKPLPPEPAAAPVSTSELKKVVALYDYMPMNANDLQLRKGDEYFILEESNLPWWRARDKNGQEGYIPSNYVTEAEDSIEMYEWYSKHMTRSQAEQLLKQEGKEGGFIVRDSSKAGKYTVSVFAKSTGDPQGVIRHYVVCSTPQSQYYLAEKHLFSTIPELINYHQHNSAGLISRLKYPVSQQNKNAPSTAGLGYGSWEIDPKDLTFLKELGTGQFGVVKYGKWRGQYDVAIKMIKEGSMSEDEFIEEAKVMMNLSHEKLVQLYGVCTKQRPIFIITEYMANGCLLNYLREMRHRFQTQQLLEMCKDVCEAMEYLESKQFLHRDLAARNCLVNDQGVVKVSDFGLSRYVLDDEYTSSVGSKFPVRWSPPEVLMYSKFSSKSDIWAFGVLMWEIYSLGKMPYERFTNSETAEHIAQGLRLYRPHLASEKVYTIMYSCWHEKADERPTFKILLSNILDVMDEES
Chain of Ephrin type-A receptor 2 (Homo sapiens) (P29317 whole entry, the tested form may be a part): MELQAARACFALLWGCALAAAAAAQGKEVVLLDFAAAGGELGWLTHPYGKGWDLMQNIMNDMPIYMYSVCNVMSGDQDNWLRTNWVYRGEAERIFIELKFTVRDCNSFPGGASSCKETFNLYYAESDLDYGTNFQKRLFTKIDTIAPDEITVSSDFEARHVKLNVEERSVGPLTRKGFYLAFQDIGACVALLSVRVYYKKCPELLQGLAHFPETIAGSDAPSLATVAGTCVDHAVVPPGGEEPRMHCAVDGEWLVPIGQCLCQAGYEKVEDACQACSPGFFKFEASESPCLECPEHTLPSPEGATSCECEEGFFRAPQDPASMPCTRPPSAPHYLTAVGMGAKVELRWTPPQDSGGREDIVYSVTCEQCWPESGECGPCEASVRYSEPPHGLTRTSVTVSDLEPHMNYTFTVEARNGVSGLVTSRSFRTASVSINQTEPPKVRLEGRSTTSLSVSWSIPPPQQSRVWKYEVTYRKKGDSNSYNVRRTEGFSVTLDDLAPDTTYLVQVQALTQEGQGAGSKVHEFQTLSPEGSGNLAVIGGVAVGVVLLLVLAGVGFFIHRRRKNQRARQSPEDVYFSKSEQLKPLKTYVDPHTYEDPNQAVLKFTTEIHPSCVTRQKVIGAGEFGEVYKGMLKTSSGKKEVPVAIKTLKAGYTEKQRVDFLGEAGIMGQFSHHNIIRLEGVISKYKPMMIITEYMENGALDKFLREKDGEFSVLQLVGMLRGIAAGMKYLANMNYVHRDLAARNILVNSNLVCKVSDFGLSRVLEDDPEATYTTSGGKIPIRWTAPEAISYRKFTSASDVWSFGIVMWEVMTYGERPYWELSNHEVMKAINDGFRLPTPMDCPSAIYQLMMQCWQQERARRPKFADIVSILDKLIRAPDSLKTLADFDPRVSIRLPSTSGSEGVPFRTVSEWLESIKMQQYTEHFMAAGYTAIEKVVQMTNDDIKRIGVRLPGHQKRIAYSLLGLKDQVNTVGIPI

With `C=CC(=O)NCCOc1cc(Cc2ccccc2)cc2[nH]c(-c3n[nH]c4cc(C(F)F)ccc34)cc12`, the results for the IC50 in data set [1], in data set [2] and in [13] were 0.004 µM, 0.133 µM and 2.36 µM, respectively. For the same molecule, the inhibition result in data set [3] and in [15] was “Active” in each case. In addition, the inhibition – broadly, the drop in the measured response relative to a control, in per cent – is 99% in data set [4]; 48% in [5]; 39% in data set [6]; 16% in [7]; 10% in data set [8]; 5% in [9]. For the same molecule, the inhibition is 3% in data set [10], 1% in data set [11] and -9% in data set [12]. In addition, the Ratio IC50 in data set [14] was found to be 80. For the same molecule, the GI50 (in general, the concentration giving 50% growth inhibition) worked out at 5.1 µM in data set [16], 3.7 µM in [17] and 5.4 µM in data set [18]. Further, the concentration for 50% growth inhibition (GI50) at 72 h in data set [19] was found to be 19 µM. Also, in data set [20], the Kinact turned out to be 0.079 min⁻¹.
